The record followed here is ChEMBL document CHEMBL4414663, “Pyrazole-4-Carboxamide (YW2065): A Therapeutic Candidate for Colorectal Cancer via Dual Activities of Wnt/β-Catenin Signaling Inhibition and AMP-Activated Protein Kinase (AMPK) Activation” (J Med Chem, 2019).

The species entered for data set [1] is Homo sapiens. The data set can be described thus: Inhibition of Wnt/beta-Catenin signaling in human SW620 cells assessed as reduction in cyclinD1 mRNA expression at 10 uM incubated for 24 hrs by real-time PCR analysis. The format is cell-based. An outline of the steps:
(§1)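 SW620 cells (RPMI 1640, 10% FBS) in 6-well plates, incubated 24 h, then treated with compound at several concentrations, three replicates each, for 24 h. Total RNA isolated with Trizol/phenol-chloroform; 2 µg reverse transcribed; Wnt target gene mRNA quantified by PCR.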

For data set [2], the species on record is Homo sapiens. Description: Inhibition of Wnt/beta-Catenin signaling in human SW620 cells assessed as reduction in MMP7 mRNA expression at 10 uM incubated for 24 hrs by real-time PCR analysis. The format is cell-based. The method, boiled down: as §1
A general note: Quantitative PCR measures a nucleic acid by following its amplification.

Data set [3] addresses AMP-activated protein kinase, AMPK (Homo sapiens) (UniProt P54646+O43741+P54619+Q9UGJ0+Q9Y478+Q13131+Q9UGI9). Description: Activation of AMPK in human SW620 cells assessed as increase in AMPK phosphorylation incubated for 24 hrs by Western blot analysis. It is filed as cell-based. An outline of the steps: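 SW620 cells in RPMI 1640 with 10% FBS, treated over a concentration range. Lysed in RIPA with protease inhibitors, 20 µL of 2 mg/mL protein run on 7.5% SDS-PAGE, transferred to nitrocellulose, blocked in 5% BSA. Rabbit primaries (Axin-1, ACC, pACC, AMPK, pAMPK at 1:1,000; β-actin 1:2,000) overnight at 4 °C, HRP secondary 1:8000 for 2 h, ECL.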
For orientation: Immunoblotting shows a protein as a band on a membrane.

Data set [4] relates to SW-620. Description: Induction of apoptosis in human SW620 cells incubated for 48 hrs by AAD-7 and FITC-annexin-V staining based flow cytometry. The format is functional, cell-based. An outline of the steps:
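Cells treated with a range of concentrations or DMSO for 48 h. Stained with FITC annexin V/7-AAD and analysed by flow cytometry.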

Data set [5] deals with SW-620. The data set can be described thus: Growth inhibition of human SW620 cells over-expressing constitutively active beta-catenin S33Y mutant incubated for 72 hrs by Cell-titer-fluor reagent based assay. The format is functional. The following applies: SW-620, 72 h. The method, boiled down:
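SW620 cells, parental, overexpressing β-catenin S33Y, or with Axin-1 knocked down by lentiviral shRNA. Treated with compound or vehicle for 72 h.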

Data set [6] concerns SW-620. Description: Induction of apoptosis in human SW620 cells assessed as viable cells level at 1 uM incubated for 48 hrs by AAD-7 and FITC-annexin-V staining based flow cytometry (reference value: 73.8%). It is filed as functional.
The test system of data set [7] is SW-620. The data set can be described thus: Induction of apoptosis in human SW620 cells assessed as viable cells level at 3 uM incubated for 48 hrs by AAD-7 and FITC-annexin-V staining based flow cytometry (reference value: 73.8%). The format is functional. (A flow cytometer gives signals particle by particle.)
The subject of data set [8] is SW-620. The data set can be described thus: Induction of apoptosis in human SW620 cells assessed as necrotic cells level at 3 uM incubated for 48 hrs by AAD-7 and FITC-annexin-V staining based flow cytometry (reference value: 0.027%). The format is functional.
For data set [9], the system named is SW-620. Description: Induction of apoptosis in human SW620 cells assessed as viable cells level at 10 uM incubated for 48 hrs by AAD-7 and FITC-annexin-V staining based flow cytometry (reference value: 73.8%). The format is functional.
For data set [10], the system named is SW-620. Description: Induction of apoptosis in human SW620 cells assessed as necrotic cells level at 10 uM incubated for 48 hrs by AAD-7 and FITC-annexin-V staining based flow cytometry (reference value: 0.027%). The format is functional.
Data set [11] addresses Cyclin-dependent kinase 17 (Homo sapiens) (UniProt Q00537). The data set can be described thus: Inhibition of CDK17 (unknown origin) at 1000 nM relative to control. The method, boiled down:
(§2)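 Single-concentration screen at 1000 nM against a 273-kinase panel, reported as percent inhibition.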

Data set [12] has as its target Mitogen-activated protein kinase kinase kinase kinase 4 (Homo sapiens) (UniProt O95819). The data set can be described thus: Inhibition of MAP4K4 (unknown origin) at 1000 nM relative to control. The method, boiled down:
as §2

For data set [13], the target named is MAP kinase-activated protein kinase 3 (Homo sapiens) (UniProt Q16644). The data set can be described thus: Inhibition of MAPKAPK3 (unknown origin) at 1000 nM relative to control. The method, boiled down:
as §2

Data set [14] deals with Maternal embryonic leucine zipper kinase (Homo sapiens) (UniProt Q14680). Description: Inhibition of MELK (unknown origin) at 1000 nM relative to control. An outline of the steps:
as §2

Data set [15] in a line: Tmax in C57BL/6J mouse at 5 mg/kg, po by UPLC-MS analysis. The following applies: in vivo. The format is ADME, organism-based. An outline of the steps:
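Male C57BL/6J mice, 2–3 months old, 23–26 g. Single 5 mg/kg dose in 5% Kolliphor in saline, IV (n = 3) or oral gavage (n = 5). Tail-vein blood taken at 0.25, 0.5, 1, 4, 8 and 12 h and centrifuged to plasma. Analysed by LC-MS/MS (QTRAP 4000, C18 column); parameters from non-compartmental analysis.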

Data set [16] relates to SW-620. The data set can be described thus: Antitumor activity against human SW620 cells xenografted in nude mouse assessed as reduction in tumor weight at 10 mg/kg, ip QD for 32 consecutive days. The format is functional, organism-based. An outline of the steps:
(§3)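 Six-week-old nude mice injected subcutaneously with 2×10^6 SW620 cells. Randomised at mean tumor volume 100–200 mm³ (n=6/group). Given 10 or 50 mg/kg ip daily for 32 consecutive days; vehicle 10% DMSO, 10% Kolliphor, 80% saline. Tumor volume measured every other day. Tumors weighed after euthanasia at day 32. t test against vehicle.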

Data set [17] concerns SW-620. The data set can be described thus: Antitumor activity against human SW620 cells xenografted in nude mouse assessed as reduction in tumor volume at 50 mg/kg, ip QD for 32 consecutive days relative to control. It is filed as functional. Also on record: scale not given: the % may be the effect or the level left. An outline of the steps: as §3
Data set [18] can be described thus: Toxicity in C57BL/6 mouse assessed as effect on glucose level at 100 mg/kg/day, ip for 21 days. The format is organism-based. The following applies: in vivo, 504 h.
A short description of data set [19]: Toxicity in C57BL/6 mouse assessed as effect on albumin level at 100 mg/kg/day, ip for 21 days. The format is organism-based. The following applies: in vivo, 504 h.
In data set [20] the test system is Mus musculus. The data set can be described thus: Activation of AMPK in nude mouse xenografted with human SW620 cells assessed as increase in ACC phosphorylation at 50 mg/kg, ip QD for 32 consecutive days by Western blot analysis. The format is functional, organism-based. An outline of the steps:
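Nude mice carried subcutaneous SW620 xenografts (2×10^6 cells, right flank). Dosing began once mean tumor volume reached 100–200 mm³: 50 mg/kg ip once daily for 32 days, vehicle 10% DMSO/10% Kolliphor/80% saline. Tumors taken at day 32 and lysed in RIPA with protease inhibitors. Western blot with 20 µL of 2 mg/mL lysate on 7.5% SDS-PAGE, probed for pAMPK/AMPK or pACC/ACC, ECL detection.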

For data set [21], the system named is Mus musculus. The data set can be described thus: Inhibition of Wnt/beta-Catenin signaling in nude mouse xenografted with human SW620 cells assessed as reduction in Axin-2 mRNA expression at 50 mg/kg, ip QD for 32 consecutive days by RT-PCR analysis. The format is organism-based. The following applies: in vivo. The method, boiled down:
(§4)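 Six-week-old nude mice implanted subcutaneously in the right flank with 2×10^6 SW620 cells. Randomized at mean tumor volume 100–200 mm³, n = 6/group. Dosed IP once daily for 32 days at 10 or 50 mg/kg, or vehicle (10% DMSO, 10% Kolliphor, 80% saline). Tumors collected at day 32; Axin-2, MMP-7 and S100A4 expression measured by RT-PCR.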

Data set [22] relates to Mus musculus. Description: Inhibition of Wnt/beta-Catenin signaling in nude mouse xenografted with human SW620 cells assessed as reduction in S100A4 mRNA expression at 50 mg/kg, ip QD for 32 consecutive days by RT-PCR analysis. It is filed as organism-based. The following applies: in vivo. The method, boiled down:
as §4

Each structure is given as a SMILES string. pIC50: −log10 of the molar value. The source made the active and inactive calls. The calls are words filed in the database; no cut-off is given here.

Chain of MAP kinase-activated protein kinase 3 (Homo sapiens) (Q16644 whole entry, looked up): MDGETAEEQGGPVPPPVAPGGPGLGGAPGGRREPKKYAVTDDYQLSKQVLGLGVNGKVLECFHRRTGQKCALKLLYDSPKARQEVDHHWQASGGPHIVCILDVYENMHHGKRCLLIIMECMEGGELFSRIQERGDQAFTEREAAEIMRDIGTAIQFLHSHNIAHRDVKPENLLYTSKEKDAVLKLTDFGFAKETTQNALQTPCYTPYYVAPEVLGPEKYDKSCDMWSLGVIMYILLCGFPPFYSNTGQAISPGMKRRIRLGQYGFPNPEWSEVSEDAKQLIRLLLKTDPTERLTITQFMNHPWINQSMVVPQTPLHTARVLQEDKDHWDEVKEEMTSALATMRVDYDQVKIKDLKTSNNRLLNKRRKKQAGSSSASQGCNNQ
Chain of Mitogen-activated protein kinase kinase kinase kinase 4 (Homo sapiens) (O95819 2-1239 limits assumed): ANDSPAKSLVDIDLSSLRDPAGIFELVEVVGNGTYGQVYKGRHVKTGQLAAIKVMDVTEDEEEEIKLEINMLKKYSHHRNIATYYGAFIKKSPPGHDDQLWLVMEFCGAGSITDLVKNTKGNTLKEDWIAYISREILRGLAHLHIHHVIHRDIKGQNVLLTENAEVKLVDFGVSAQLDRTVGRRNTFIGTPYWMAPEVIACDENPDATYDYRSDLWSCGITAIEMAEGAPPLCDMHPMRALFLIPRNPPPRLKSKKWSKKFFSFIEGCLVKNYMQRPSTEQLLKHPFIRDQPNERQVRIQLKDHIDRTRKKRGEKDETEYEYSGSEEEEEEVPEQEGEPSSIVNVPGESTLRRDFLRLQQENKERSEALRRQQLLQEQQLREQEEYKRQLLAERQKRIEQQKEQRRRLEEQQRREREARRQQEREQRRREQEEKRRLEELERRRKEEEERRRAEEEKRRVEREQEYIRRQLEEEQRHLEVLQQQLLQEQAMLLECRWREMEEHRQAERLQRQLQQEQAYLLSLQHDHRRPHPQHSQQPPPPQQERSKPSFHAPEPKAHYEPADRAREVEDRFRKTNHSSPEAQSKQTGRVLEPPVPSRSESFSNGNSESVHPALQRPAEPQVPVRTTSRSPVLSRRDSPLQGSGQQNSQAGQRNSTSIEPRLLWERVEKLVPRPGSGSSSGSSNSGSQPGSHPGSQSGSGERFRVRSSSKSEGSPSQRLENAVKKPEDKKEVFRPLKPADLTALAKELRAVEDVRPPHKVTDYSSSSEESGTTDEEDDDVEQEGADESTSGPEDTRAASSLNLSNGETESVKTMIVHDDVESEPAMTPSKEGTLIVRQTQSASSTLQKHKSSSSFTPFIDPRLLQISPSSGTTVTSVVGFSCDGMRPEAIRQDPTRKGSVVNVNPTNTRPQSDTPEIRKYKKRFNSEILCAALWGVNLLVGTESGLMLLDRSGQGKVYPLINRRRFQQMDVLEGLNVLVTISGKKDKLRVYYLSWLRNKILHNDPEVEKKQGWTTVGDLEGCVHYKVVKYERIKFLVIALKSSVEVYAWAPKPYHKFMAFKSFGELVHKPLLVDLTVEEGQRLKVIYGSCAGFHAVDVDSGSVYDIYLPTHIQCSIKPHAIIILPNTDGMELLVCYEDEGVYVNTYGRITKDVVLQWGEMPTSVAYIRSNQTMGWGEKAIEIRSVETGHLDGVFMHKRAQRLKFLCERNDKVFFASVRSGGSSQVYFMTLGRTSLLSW
Chain of Cyclin-dependent kinase 17 (Homo sapiens) (Q00537 whole entry, looked up): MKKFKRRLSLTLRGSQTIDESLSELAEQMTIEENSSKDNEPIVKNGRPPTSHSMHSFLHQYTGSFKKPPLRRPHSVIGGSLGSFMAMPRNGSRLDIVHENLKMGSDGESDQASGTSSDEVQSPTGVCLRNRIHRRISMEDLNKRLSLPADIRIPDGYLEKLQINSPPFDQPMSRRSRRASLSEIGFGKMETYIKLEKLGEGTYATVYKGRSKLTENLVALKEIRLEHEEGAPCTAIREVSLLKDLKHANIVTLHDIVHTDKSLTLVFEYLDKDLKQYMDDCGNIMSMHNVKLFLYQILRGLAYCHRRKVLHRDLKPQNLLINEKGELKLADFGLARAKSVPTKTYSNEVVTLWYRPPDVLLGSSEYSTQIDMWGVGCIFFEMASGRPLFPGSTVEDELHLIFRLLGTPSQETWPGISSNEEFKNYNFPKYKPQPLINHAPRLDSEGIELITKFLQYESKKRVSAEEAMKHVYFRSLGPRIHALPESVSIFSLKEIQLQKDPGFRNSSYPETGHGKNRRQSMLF
Chain of Maternal embryonic leucine zipper kinase (Homo sapiens) (Q14680 whole entry, looked up): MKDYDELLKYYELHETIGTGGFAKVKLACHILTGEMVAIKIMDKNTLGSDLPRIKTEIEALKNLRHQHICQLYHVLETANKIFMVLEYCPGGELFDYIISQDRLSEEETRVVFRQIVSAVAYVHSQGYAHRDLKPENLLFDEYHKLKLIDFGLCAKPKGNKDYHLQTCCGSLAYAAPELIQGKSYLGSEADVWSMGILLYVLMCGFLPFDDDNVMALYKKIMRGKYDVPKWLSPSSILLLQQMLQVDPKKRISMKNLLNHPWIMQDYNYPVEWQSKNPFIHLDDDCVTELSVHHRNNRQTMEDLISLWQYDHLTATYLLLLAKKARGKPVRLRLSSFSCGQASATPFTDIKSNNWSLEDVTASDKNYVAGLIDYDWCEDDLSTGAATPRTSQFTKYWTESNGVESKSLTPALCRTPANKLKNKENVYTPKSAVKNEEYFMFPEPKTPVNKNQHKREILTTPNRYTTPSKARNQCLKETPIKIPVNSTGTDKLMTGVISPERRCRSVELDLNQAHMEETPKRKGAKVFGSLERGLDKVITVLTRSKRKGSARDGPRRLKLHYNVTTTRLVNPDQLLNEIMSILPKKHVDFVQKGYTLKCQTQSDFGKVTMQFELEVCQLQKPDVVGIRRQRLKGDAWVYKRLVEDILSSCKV

By pIC50 is commonly meant the IC50 on a negative log10 scale, so that one unit is a factor of ten. The term Tmax denotes the time from dosing to the highest level. Regarding `Cc1c(C(=O)Nc2ccc3ccccc3n2)cnn1-c1ccccc1Br`, the inhibition result (in the data set listed under Homo sapiens [1]; in the data set listed under Homo sapiens [2]; in data set [11]; in [12]; in data set [13]; in [14]) was “Active” throughout. Also, the Activity result was “Dose-dependent effect” in data set [3]; “Dose-dependent effect” in the data set with SW-620 [4]; 67.1% with SW-620 [6]; 45% in the data set with SW-620 [7]; 0.048% in the data set with SW-620 [8]; 22.1% with SW-620 [9]. For the same compound, the Activity is on record as 0.00722% in the data set on SW-620 [10], 49% with SW-620 [17], “Non-Toxic” in data set [18] and “Non-Toxic” in data set [19]. Further, in the data set with SW-620 [5], the pIC50 is 7.17. In addition, the Tmax in [15] is 18 min. In addition, the result in the data set on SW-620 [16] and in the data set on Mus musculus [20] was Active. Moreover, the “inhibition (INH)” value with Mus musculus [21] and in the data set with Mus musculus [22] was “Active” each time.
